Test system: ATH-8 cell line
Test: Required dose to reduce viability of normal uninfected ATH8 cells.
Format: functional
Details: Homo sapiens, read-out: ID50 (the source's name)
For `CCSC1CC(n2cc(C)c(=O)[nH]c2=O)OC1CO` (configuration not stated), the IC50 was 100 µM.
`Nc1ncnc2c1ncn2[C@H]1CC[C@@H](CO)O1` gave an IC50 of over 500 µM.
Compound `Nc1ccn(C2CC(F)C(CO)O2)c(=O)n1` (configuration not stated) has an IC50 of over 250 µM.
`Nc1ccn(C2CC3OCC3O2)c(=O)n1` (configuration not stated) gave an IC50 of over 500 µM.
Work on `CNc1nc(=O)n(C2CC(N=[N+]=[N-])C(CO)O2)cc1C` (configuration not stated) yielded an IC50 of over 100 µM.
In the case of `Cc1cn(C2CC(Cl)C(CO)O2)c(=O)[nH]c1=O` (configuration not stated), the IC50 is reported as over 500 µM.
`O=c1ccn(C2CCC(CO)O2)c(=O)[nH]1` (configuration not stated) gave an IC50 of over 500 µM.

Test system: MT4
Test: Toxicity was determined by evaluation of cluster morphology and reclustering properties in mock infected MT-4 cells at 0.2 uM concentration
Format: cell-based
Details: human, mt4, 0.2 µM
In the case of `CCSC1CC(n2cc(C)c(=O)[nH]c2=O)OC1CO` (configuration not stated), the Toxicity is reported as under 10%.
Compound `Nc1ncnc2c1ncn2[C@H]1CC[C@@H](CO)O1` has a Toxicity of under 10%.
With `Nc1ccn(C2CC3OCC3O2)c(=O)n1` (configuration not stated) the Toxicity was under 10%.
`CNc1nc(=O)n(C2CC(N=[N+]=[N-])C(CO)O2)cc1C` (configuration not stated) showed a Toxicity of under 10%.
Compound `Cc1cn(C2CC(Cl)C(CO)O2)c(=O)[nH]c1=O` (configuration not stated) has a Toxicity of under 10%.
With `O=c1ccn(C2CCC(CO)O2)c(=O)[nH]1` (configuration not stated) the Toxicity was under 10%.

Test system: ATH-8 cell line
Test: Protection of ATH8 cells against the cytopathic effect of HIV.
Format: functional
Details: Homo sapiens, read-out: ED50 (the source's name)
`CCSC1CC(n2cc(C)c(=O)[nH]c2=O)OC1CO` (configuration not stated) showed an EC50 of over 100 µM.
Work on `Nc1ncnc2c1ncn2[C@H]1CC[C@@H](CO)O1` yielded an EC50 of 2.7 µM.
Compound `Nc1ccn(C2CC(F)C(CO)O2)c(=O)n1` (configuration not stated) has an EC50 of 8 µM.
In the case of `Nc1ccn(C2CC3OCC3O2)c(=O)n1` (configuration not stated), the EC50 is reported as 400 µM.
`CNc1nc(=O)n(C2CC(N=[N+]=[N-])C(CO)O2)cc1C` (configuration not stated) gave an EC50 of over 100 µM.
`Cc1cn(C2CC(Cl)C(CO)O2)c(=O)[nH]c1=O` (configuration not stated) gave an EC50 of over 500 µM.
`O=c1ccn(C2CCC(CO)O2)c(=O)[nH]1` (configuration not stated) gave an EC50 of over 500 µM.

Test system: MT4
Test: Toxicity was determined by evaluation of cluster morphology and reclustering properties in mock infected MT-4 cells at 0.00032 uM concentration
Format: cell-based
Details: human, mt4, 0.00032 µM
Summary of the method: (§1)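 Mock-infected MT4 cells were seeded at 2.5×10^5 cells/mL with compound at 125–0.00032 µM and cultured 5 days at 37 °C. Cluster morphology was scored microscopically, then cells were dispersed by pipetting and reclustering read after 4 h. Scoring: ++ >90%, + 10–40%, − <10% toxicity.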
In the case of `Nc1ccn(C2CC(F)C(CO)O2)c(=O)n1` (configuration not stated), the Toxicity is reported as under 10%.

Test system: MT4
Test: Toxicity was determined by evaluation of cluster morphology and reclustering properties in mock infected MT-4 cells at 0.2 uM concentration; Range is 10-40
Format: cell-based
Details: human, mt4, 0.2 µM
Summary of the method: as §1
`Nc1ccn(C2CC(F)C(CO)O2)c(=O)n1` (configuration not stated) showed a Toxicity of 10%.

Test system: MT4
Test: Protection was determined by evaluation of cluster morphology and reclustering properties in […] MT-4 cells at 0.2 uM concentration
Format: functional, Homo sapiens
Details: not given
`CCSC1CC(n2cc(C)c(=O)[nH]c2=O)OC1CO` (configuration not stated) gave a Protection of under 10%.
With `Nc1ncnc2c1ncn2[C@H]1CC[C@@H](CO)O1` the Protection was under 10%.
In the case of `Nc1ccn(C2CC3OCC3O2)c(=O)n1` (configuration not stated), the Protection is reported as under 10%.
With `CNc1nc(=O)n(C2CC(N=[N+]=[N-])C(CO)O2)cc1C` (configuration not stated) the Protection was under 10%.
For `Cc1cn(C2CC(Cl)C(CO)O2)c(=O)[nH]c1=O` (configuration not stated), the Protection was under 10%.
`O=c1ccn(C2CCC(CO)O2)c(=O)[nH]1` (configuration not stated) showed a Protection of under 10%.

Test system: MT4
Test: Toxicity was determined by evaluation of cluster morphology and reclustering properties in mock infected MT-4 cells at 0.008 uM concentration
Format: cell-based
Details: human, mt4, 0.008 µM
Summary of the method: as §1
Compound `Nc1ccn(C2CC(F)C(CO)O2)c(=O)n1` (configuration not stated) has a Toxicity of under 10%.

Test system: MT4
Test: Protection was determined by evaluation of cluster morphology and reclustering properties in […] MT-4 cells at 0.00032 uM concentration
Format: functional, Homo sapiens
Details: not given
Summary of the method: (§2)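 MT4 cells infected with HIV (300 CCID50/well) were seeded at 2.5×10^5 cells/mL with compound at 125, 5, 0.2, 0.008 or 0.00032 µM and kept 5 days at 37 °C. Clusters were scored microscopically, dispersed by pipetting, and reclustering assessed after 4 h at 37 °C. Scoring: +++ >90% protection.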
Compound `Nc1ccn(C2CC(F)C(CO)O2)c(=O)n1` (configuration not stated) has a Protection of under 10%.

Test system: MT4
Test: Toxicity was determined by evaluation of cluster morphology and reclustering properties in mock infected MT-4 cells at 125 uM concentration
Format: cell-based
Details: human, mt4, 125 µM
Work on `CCSC1CC(n2cc(C)c(=O)[nH]c2=O)OC1CO` (configuration not stated) yielded a Toxicity of over 90%.
`Nc1ncnc2c1ncn2[C@H]1CC[C@@H](CO)O1` showed a Toxicity of under 10%.
In the case of `Nc1ccn(C2CC(F)C(CO)O2)c(=O)n1` (configuration not stated), the Toxicity is reported as over 90%.
With `Nc1ccn(C2CC3OCC3O2)c(=O)n1` (configuration not stated) the Toxicity was under 10%.
`CNc1nc(=O)n(C2CC(N=[N+]=[N-])C(CO)O2)cc1C` (configuration not stated) showed a Toxicity of under 10%.
With `Cc1cn(C2CC(Cl)C(CO)O2)c(=O)[nH]c1=O` (configuration not stated) the Toxicity was over 90%.
With `O=c1ccn(C2CCC(CO)O2)c(=O)[nH]1` (configuration not stated) the Toxicity was under 10%.

Test system: not listed separately
Test: Therapeutic index (Ratio = ID50/ED50).
Details: not given
In the case of `CCSC1CC(n2cc(C)c(=O)[nH]c2=O)OC1CO` (configuration not stated), the selectivity ratio is reported as under 1.
With `Nc1ncnc2c1ncn2[C@H]1CC[C@@H](CO)O1` the selectivity ratio was over 148.
With `Nc1ccn(C2CC(F)C(CO)O2)c(=O)n1` (configuration not stated) the selectivity ratio was over 31.
With `Nc1ccn(C2CC3OCC3O2)c(=O)n1` (configuration not stated) the selectivity ratio was over 1.2.

Test system: MT4
Test: Protection was determined by evaluation of cluster morphology and reclustering properties in […] MT-4 cells at 0.2 uM concentration; Range is 40-60
Format: functional, Homo sapiens
Details: not given
Summary of the method: as §2
With `Nc1ccn(C2CC(F)C(CO)O2)c(=O)n1` (configuration not stated) the Protection was 40%.

Test system: MT4
Test: Protection was determined by evaluation of cluster morphology and reclustering properties in […] MT-4 cells at 5 uM concentration; Range is 10-40
Format: functional, Homo sapiens
Details: not given
Summary of the method: as §2
`CCSC1CC(n2cc(C)c(=O)[nH]c2=O)OC1CO` (configuration not stated) gave a Protection of 10%.
`CNc1nc(=O)n(C2CC(N=[N+]=[N-])C(CO)O2)cc1C` (configuration not stated) showed a Protection of 10%.
`Cc1cn(C2CC(Cl)C(CO)O2)c(=O)[nH]c1=O` (configuration not stated) showed a Protection of 10%.

Test system: MT4
Test: Protection was determined by evaluation of cluster morphology and reclustering properties in mock infected MT-4 cells at 125 uM concentration
Format: functional, Homo sapiens
Details: in the assay text read “HIV infected” for “mock infected”
Summary of the method: as §2
With `Nc1ncnc2c1ncn2[C@H]1CC[C@@H](CO)O1` the Protection was over 90%.
With `CNc1nc(=O)n(C2CC(N=[N+]=[N-])C(CO)O2)cc1C` (configuration not stated) the Protection was over 90%.
For `O=c1ccn(C2CCC(CO)O2)c(=O)[nH]1` (configuration not stated), the Protection was over 90%.

Test system: MT4
Test: Protection was determined by evaluation of cluster morphology and reclustering properties in […] at 0.008 uM concentration.
Format: functional, Homo sapiens
Details: not given
In the case of `CCSC1CC(n2cc(C)c(=O)[nH]c2=O)OC1CO` (configuration not stated), the Protection is reported as under 10%.
With `Nc1ccn(C2CC(F)C(CO)O2)c(=O)n1` (configuration not stated) the Protection was under 10%.
For `Cc1cn(C2CC(Cl)C(CO)O2)c(=O)[nH]c1=O` (configuration not stated), the Protection was under 10%.

Test system: MT4
Test: Protection was determined by evaluation of cluster morphology and reclustering properties in mock infected MT-4 cells at 125 uM concentration; Range is 10-40
Format: functional, Homo sapiens
Details: in the assay text read “HIV infected” for “mock infected”
Summary of the method: as §2
With `Nc1ccn(C2CC3OCC3O2)c(=O)n1` (configuration not stated) the Protection was 10%.

Test system: MT4
Test: Toxicity was determined by evaluation of cluster morphology and reclustering properties in mock infected MT-4 cells at 5 uM concentration
Format: cell-based
Details: human, mt4, 5 µM
Summary of the method: as §1
Compound `CCSC1CC(n2cc(C)c(=O)[nH]c2=O)OC1CO` (configuration not stated) has a Toxicity of under 10%.
With `Nc1ncnc2c1ncn2[C@H]1CC[C@@H](CO)O1` the Toxicity was under 10%.
`Nc1ccn(C2CC(F)C(CO)O2)c(=O)n1` (configuration not stated) gave a Toxicity of over 90%.
`Nc1ccn(C2CC3OCC3O2)c(=O)n1` (configuration not stated) gave a Toxicity of under 10%.
With `CNc1nc(=O)n(C2CC(N=[N+]=[N-])C(CO)O2)cc1C` (configuration not stated) the Toxicity was under 10%.
For `Cc1cn(C2CC(Cl)C(CO)O2)c(=O)[nH]c1=O` (configuration not stated), the Toxicity was under 10%.
`O=c1ccn(C2CCC(CO)O2)c(=O)[nH]1` (configuration not stated) gave a Toxicity of under 10%.

Test system: MT4
Test: Protection was determined by evaluation of cluster morphology and reclustering properties in […] MT-4 cells at 5 uM concentration.
Format: functional, Homo sapiens
Details: not given
Summary of the method: as §2
Work on `Nc1ccn(C2CC3OCC3O2)c(=O)n1` (configuration not stated) yielded a Protection of under 10%.
Work on `O=c1ccn(C2CCC(CO)O2)c(=O)[nH]1` (configuration not stated) yielded a Protection of under 10%.

Test system: MT4
Test: Protection was determined by evaluation of cluster morphology and reclustering properties in […] at 5 uM concentration; Range is 40-60
Format: functional, Homo sapiens
Details: not given
Work on `Nc1ncnc2c1ncn2[C@H]1CC[C@@H](CO)O1` yielded a Protection of 40%.

— ChEMBL document CHEMBL1123791, “3'-substituted 2',3'-dideoxynucleoside analogues as potential anti-HIV (HTLV-III/LAV) agents” (J Med Chem, 1987)
